Assay results: PMC4186986 (Acta Pharmacologica Sinica, 2014)

Legend:
Type in all cases: cell-based
[1] = system: cyclin A, cyclin E, CDK2 in MDA-MB-231 cells; experiment: Western blot of cell cycle regulatory proteins; conditions: MDA-MB-231, 48 h; compounds together with 1 nmol/L E2
How it was run: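 MDA-MB-231 cells in DMEM/F12 with 10% charcoal-stripped FBS, seeded at 2×10^5 cells/well, treated 48 h with 1 nmol/L E2 plus test compound at several concentrations. Run on 12% SDS-PAGE, transferred to PVDF, probed overnight at 4 °C for cyclin A, cyclin E and CDK2, with ECL detection. GAPDH served as loading control; three independent experiments.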

[2] = system: MCF-7 cells; experiment: MTT anti-proliferation assay, MCF-7; conditions: Homo sapiens, MCF7, 48 h, read-out: MCF-7 inhibition (%)
How it was run: (§1)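 MCF-7 or MDA-MB-231 cells seeded at 10^5 cells/mL in phenol red-free DMEM/F12 with 10% charcoal-stripped FBS. Exposed to test compound at 0.01–100 μmol/L for 48 h (37 °C, 5% CO2), then MTT (5 mg/mL stock) for 4 h. Formazan dissolved in DMSO; absorbance read at 570 nm. Inhibition taken relative to DMSO-treated cells set as 100% viability; single-point values at 100 μmol/L final.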

[3] = system: MDA-MB-231 cells; experiment: MTT anti-proliferation assay, MDA-MB-231; conditions: Homo sapiens, MDA-MB-231, 48 h, read-out: MDA-MB-231 inhibition (%)
How it was run: as §1

Compound: C[C@]12CC[C@@H]3c4ccc(O)cc4CC[C@H]3[C@@H]1CC[C@@H]2O [Estradiol, 17β-estrodial]
- expression level of CDK2 [1]: increased the expression
- expression level of cyclin A [1]: increased the expression
- expression level of cyclin E [1]: increased the expression

Compound: CC/C(=C(\c1ccccc1)c1ccc(OCCN(C)C)cc1)c1ccccc1 [Tamoxifen]
- inhibition at 100 µM [2]: 93.3%
- inhibition at 100 µM [3]: 80.5%
